In the library only some 5.9% were active in any assay of this set; here they are far more common.
IDH1 R132H inh: inhibitors of IDH1 R132H reductase, primary screen, biochemical, plate reader, single point | Isocitrate dehydrogenase [NADP] cytoplasmic (Homo sapiens), O75874 | AID 624101, 2012 | inhibition, % at 10 µM | 70,000 compounds, 0.18% hits | diaphorase/resazurin fluorescence, 60 min; in the data active = inhibition above about 34%; inconclusive = no clear call, values can overlap the other calls; inactive = below about 11%
Pf Dd2 growth: P. falciparum Dd2 growth inhibitors, primary screen, SYBR Green fluorescence, single dose replicates | 72 h; active compounds read low | activity change, % at 10 µM | 94,000 compounds, 2.3% hits; in the data active = activity change below about -80%; inconclusive = no clear call, values can overlap the other calls
T cruzi growth-1: T. cruzi intracellular proliferation inhibitors, primary screen, cell-based, beta-gal Tulahuen parasites, NIH3T3 host, luminescence; AID 624255, 2012; inhibition, % at 8.34 µM; 77,000 compounds, 5.9% hits; T. cruzi beta-gal in NIH3T3, GalScreen luminescence, 90 h;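 active = mean inhibition above about 93%, with at least 55% of replicates each passing it, limit read from the data, passing the limit was not always enough; inconclusive = only one of those two conditions holds; inactive = neither condition holds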
KDM4C inh: inhibitors of GASC-1 (KDM4C) histone demethylase, primary screen, biochemical, single concentration HTS | inhibition, % at 12.5 µM | 96,000 compounds, 0.15% hits | Lysine-specific demethylase 4C (Homo sapiens), Q9H3R0 | AID 720574, 2013 | GST-KDM4C 2-372, H3K9me3 peptide, LANCE TR-FRET;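 active = mean replicate inhibition above about 25%, with at least 55% of replicates also reaching it, limit read from the data, passing the limit was not always enough; inconclusive = only one of those two conditions met; inactive = neither condition met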
Target sequence (Q9H3R0 2-372 limits assumed): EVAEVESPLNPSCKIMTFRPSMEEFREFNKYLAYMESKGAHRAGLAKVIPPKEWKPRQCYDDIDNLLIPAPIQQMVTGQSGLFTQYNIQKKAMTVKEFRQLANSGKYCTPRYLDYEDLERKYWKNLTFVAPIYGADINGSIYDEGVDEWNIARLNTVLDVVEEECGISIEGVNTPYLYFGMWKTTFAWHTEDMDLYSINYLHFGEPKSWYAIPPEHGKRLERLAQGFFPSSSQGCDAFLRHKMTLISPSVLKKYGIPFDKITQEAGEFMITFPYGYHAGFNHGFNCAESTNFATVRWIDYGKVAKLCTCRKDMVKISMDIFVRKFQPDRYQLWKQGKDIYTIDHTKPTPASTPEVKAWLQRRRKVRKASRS
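Material: GST-tagged GASC-1 (JMJD2C) catalytic fragment, aa 2-372 / Quantity: enzyme final amount 10 nM / Medium: HEPES buffer, pH 7.5, plus ascorbate / Doses: one test concentration per compound / Incubation: 30 min reaction, 60 min detection, RT / Measured by: LANCE TR-FRET / Read-out: inhibition from TR-FRET ratio decrease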
T cruzi growth-2: T. cruzi intracellular proliferation inhibitors, confirmation, cell-based, NIH3T3 host, beta-gal parasite, luminescence, cherry-pick | shares compounds with T cruzi growth-1 | T. cruzi beta-gal in NIH3T3, GalScreen luminescence, 90 h | inhibition, % at 8.35 µM | 5,600 compounds, 72% hits;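 active = mean replicate inhibition above about 95% and at least 55% of replicates individually reaching it, limit read from the data; inconclusive = only one of the two criteria is met; inactive = neither criterion is met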
T cruzi growth-3: inhibitors of intracellular T. cruzi replication, confirmation, NIH3T3 host cells, beta-gal parasites, cherry-pick, set 2; shares compounds with T cruzi growth-1; AID 651740, 2012; 5,600 compounds, 21% hits; T. cruzi beta-gal in NIH3T3, GalScreen luminescence, 90 h; inhibition, % at 2.09 µM;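 active = mean inhibition above about 95%, with at least 55% of replicates also reaching it, limit read from the data; inconclusive = meets just one of the two conditions; inactive = meets neither condition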
NIH3T3 tox: cytotoxicity in mouse NIH/3T3 fibroblasts, confirmation, cytotoxicity control for T. cruzi proliferation inhibitor project, cell-based, cherry-pick, single point; shares compounds with T cruzi growth-1; NIH/3T3 viability, CellTiter-Glo ATP luminescence, 90 h; cytotoxicity (signal decrease), % at 8.35 µM; 5,600 compounds, 14% hits; AID 651742, 2012;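 active = mean signal decrease across replicates above about 35% based on untreated-well scatter, with enough replicates individually passing, limit read from the data; inconclusive = no rule stated though some were filed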
3T3 cytotox 2: NIH/3T3 fibroblast cytotoxicity, confirmation, cytotoxicity control, cell-based, cherry-pick, single point, set 2 | shares compounds with T cruzi growth-1 | NIH/3T3 viability, CellTiter-Glo ATP luminescence, 90 h | inhibition, % at 24.9 µM | 5,600 compounds, 56% hits | AID 651744, 2012;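 active = mean loss of cell viability signal at or above a set limit, and enough replicates individually reaching it; inconclusive = meets only the mean limit or only the replicate share; inactive = meets neither condition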
Of the large screens only hits and unclear results are named; the others gave an inactive call (follow-up assays come after a bar, where shown).

COc1ccc(CN(C)C[C@@H]2OCCCC[C@H](C)Oc3ccc(NS(=O)(=O)c4ccc(Cl)cc4)cc3C(=O)N([C@@H](C)CO)C[C@H]2C)cc1	T cruzi growth-1 inconclusive (no result: IDH1 R132H inh) | T cruzi growth-2 100.2 | T cruzi growth-3 inactive | NIH3T3 tox inactive | 3T3 cytotox 2 103.5
Cc1ccccc1-c1ccc([C@@H]2[C@@H](CO)N3CCCCN(C(=O)Nc4ccc(F)cc4)C[C@@H]23)cc1	none (no result: IDH1 R132H inh)
CCOc1ccc(-c2nnc(SCC(=O)c3ccccc3N)n2C)cc1	none (no result: Pf Dd2 growth, T cruzi growth-1, KDM4C inh)
O=C(CSC1=NCCN1)C1COc2ccccc2O1 (stereo not given)	IDH1 R132H inh 39 (no result: Pf Dd2 growth, T cruzi growth-1, KDM4C inh)
CCCCN(CC)C(=O)Cn1c(=O)n(Cc2ccccc2Cl)c(=O)c2cc(OC)c(OC)cc21	none (no result: Pf Dd2 growth, T cruzi growth-1, KDM4C inh)
C[C@H](CO)N1C[C@H](C)[C@H](CN(C)C(=O)c2ccccc2)Oc2cc(/C=C/c3ccccc3)ccc2S1(=O)=O	T cruzi growth-1 126.6 (no result: KDM4C inh) | T cruzi growth-2 100.7 | T cruzi growth-3 inactive | NIH3T3 tox inactive | 3T3 cytotox 2 inactive
N#Cc1cccc(-c2ccc3c(c2)[C@H]2[C@H](CCN2Cc2cncnc2)[C@H](CO)N3)c1	none (no result: IDH1 R132H inh)
CCOC(=O)c1ccc(NC(=O)CSc2nc3sc4c(c3c(=O)n2C)CCCC4)cc1	none (no result: Pf Dd2 growth, T cruzi growth-1, KDM4C inh)
CCCNC(=O)N(C)C[C@@H]1Oc2cc(C#Cc3cccc(F)c3)ccc2S(=O)(=O)N([C@H](C)CO)C[C@H]1C	T cruzi growth-1 inconclusive | T cruzi growth-2 106 | T cruzi growth-3 inactive | NIH3T3 tox 47 | 3T3 cytotox 2 94
COc1ccc(NC(=O)N(C)C[C@H]2Oc3cc(C#CCC(C)C)ccc3S(=O)(=O)N([C@H](C)CO)C[C@H]2C)cc1	Pf Dd2 growth -88
CCCC#Cc1ccc2c(c1)O[C@H](CN(C)C(=O)Nc1ccc(OC)cc1)[C@@H](C)CN([C@H](C)CO)S2(=O)=O	none (no result: IDH1 R132H inh)
COc1cccc(-c2ccc3n(c2=O)C[C@@H]2[C@@H](CO)[C@H](C(=O)N(C)C)N(CC4CC4)[C@H]32)c1	T cruzi growth-1 104 (no result: IDH1 R132H inh) | T cruzi growth-2 107 | T cruzi growth-3 inactive | NIH3T3 tox inactive | 3T3 cytotox 2 inconclusive
Cn1cnc(S(=O)(=O)N2CC[C@@H]3[C@H](CO)Nc4ccc(-c5ccccc5)cc4[C@@H]32)c1	T cruzi growth-1 101.1 (no result: IDH1 R132H inh) | T cruzi growth-2 101.5 | T cruzi growth-3 inactive | NIH3T3 tox inactive | 3T3 cytotox 2 inactive
O=C(c1ccccn1)N1CC[C@H]2[C@H](CO)Nc3ccc(C#Cc4cccnc4)cc3[C@H]21	none (no result: IDH1 R132H inh)
COc1ccc(NC(=O)N(C)C[C@@H]2Oc3cc(C#CCC(C)C)ccc3S(=O)(=O)N([C@@H](C)CO)C[C@H]2C)cc1	none
COc1ccc([N+](=O)[O-])cc1NC(=O)CN(c1ccccc1Br)S(C)(=O)=O	none (no result: Pf Dd2 growth, T cruzi growth-1, KDM4C inh)
O=C(C1CC1)N1CC[C@@H]2[C@H](CO)Nc3ccc(-c4cccc(F)c4)cc3[C@@H]21	T cruzi growth-1 115.8 (no result: IDH1 R132H inh) | T cruzi growth-2 104.0 | T cruzi growth-3 inactive | NIH3T3 tox inactive | 3T3 cytotox 2 inactive

High-throughput results (PubChem)
